From PubChem BioAssay
The list is not random: actives were taken first. Their share in the collection is about 1.8%.
TLR9-MyD88 block = inhibitors of TLR9-MyD88 association in cells, primary screen, cell-based, CHO, BLA complementation, fluorescence; Toll-like receptor 9 (Homo sapiens) + Myeloid differentiation primary response protein …; CCF4 FRET ratio; inhibition, % at 4.98 µM; hit rate 0.21% among 340,000;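 active = inhibition above the mean over all tested compounds plus 3 SD, cut at about 21% in these data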
MC4R antag cAMP = MC4R antagonists of cAMP signaling, primary screen, cell-based, TR-FRET, antagonist arm of biased-ligand search; inhibition, % at 6.5 µM; AID 540295, 2011; MC4R-expressing cells, MTII-stimulated cAMP, LANCE TR-FRET; hit rate 0.48% among 360,000;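 active = inhibition above its plate's cutoff, the mean of tested wells on that plate plus 3 SD, cut at about 29% in these data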
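Assay system: U2OS cells stably expressing human melanocortin 4 receptor (MC4R) / Dosing: 6.5 µM / Timing: compound 30 min, challenge 1 h, detection 1 h / Measured by: Eu-cAMP/anti-cAMP TR-FRET, emission 671 nm / Replicates: singlicate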
MC4R barr agon = MC4R agonists recruiting beta-arrestin, primary screen, cell-based, luminescence, agonist arm of biased-ligand search; hit rate 0.98% among 360,000; Melanocortin receptor 4 (Homo sapiens), P32245; activation, % at 8.9 µM; U2OS MC4R beta-arrestin complementation; percent of melanotan II response, DMSO zero;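 active = activation above a per-plate cutoff, the mean activation of sample wells on that plate plus 3 SD, cut at about 8% in these data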
TLR4-MyD88 BLA = inhibitors of TLR4-MyD88 association in cells, primary screen, cell-based, HeLa CL3-4, BLA complementation, FRET ratio. Toll-like receptor 4 (Homo sapiens) + Myeloid differentiation primary response protein …. HeLa CL3-4 TLR4/MyD88 BLA complementation. inhibition, % at 8.4 µM. hit rate 0.18% among 200,000; in the data active = inhibition above about 25%
NOD2-RIPK2 inh = NOD2-RIPK2 binding disruptors in cells, primary screen, fluorescence, CHO cells, BLA complementation | Receptor-interacting serine/threonine-protein kinase 2 (Homo sapiens), O43353 | CCF4 ratio | inhibition, % at 4.98 µM | hit rate 0.38% among 360,000 | AID 624267, 2012; in the data active = inhibition above about 21%
U2OS cAMP counter = nonselective cAMP signaling inhibitors, parental cells, counter-screen for MC4R biased antagonist project, cell-based, TR-FRET, U2OS, forskolin, triplicate | shares compounds with MC4R antag cAMP | LANCE TR-FRET | inhibition, % at 6.5 µM | hit rate 26% among 1,600 | AID 602193, 2012;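 active = mean inhibition over triplicates above the low-control well mean plus 3 SD, set per campaign, cut at about 13% in these data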;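 also: signal is single emission at 671 nm which falls as cellular cAMP rises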
MC4R cAMP antag = MC4R cAMP antagonists, retest, confirmation, cell-based, TR-FRET; shares compounds with MC4R antag cAMP; MC4R-expressing cells, MTII-stimulated cAMP; inhibition, % at 6.5 µM; hit rate 27% among 1,600; in the data active = inhibition above about 29%
Numbers stand for hits; i = inactive; nt = not tested or not shown.

SMILES	TLR9-MyD88 block	MC4R antag cAMP	MC4R barr agon	TLR4-MyD88 BLA	NOD2-RIPK2 inh	U2OS cAMP counter	MC4R cAMP antag
COc1ccc(CC(=O)Nc2ccc(-c3cn4cccc(C)c4n3)cc2)cc1OC	i	i	i	i	i	nt	nt
COc1ccc2sc(-c3ccc(N(C)C)cc3)c(C#Cc3cncn3C)c2c1	i	38	i	nt	i	i	37
CCN(C(=O)COC(=O)c1ccc(S(=O)(=O)N2CCCc3ccccc32)cc1)C1CCS(=O)(=O)C1 (centres undefined)	i	30	i	i	i	i	i
CN1C(=O)/C(=C/c2ccccc2F)Sc2ccc(C(=O)N3CCCC3)cc21	i	i	i	nt	i	nt	nt
O=C(NC1CCCCC1)C(c1ccccc1)N(Cc1cccnc1)C(=O)c1csnn1 (centres undefined)	i	i	i	nt	i	nt	nt
CCCOc1ccc(F)cc1-c1cc(C(=O)NCc2ccco2)[nH]n1	nt	i	i	nt	i	nt	nt
NC1=C(O)C(=O)C(c2ccccc2)O1 (centres undefined)	i	i	i	nt	i	nt	nt
CC(C)Cc1ccc(C(C)CC2=CCC(CN(C)C)C2=O)cc1 (centres undefined)	i	39.0	i	nt	i	i	45.9
COc1ccccc1-c1cc(NC(C)=O)c2ncc(-c3ccc(S(C)(=O)=O)cc3)n2c1	nt	i	i	nt	i	nt	nt
Cc1ccc(NC(=O)CSc2n[nH]c(=O)n2C2CC2)cc1S(=O)(=O)N1CCOCC1	i	i	i	i	i	nt	nt
Cc1ccccc1NC(=O)COC(=O)c1ccc2c(c1)OCCO2	i	i	i	nt	i	nt	nt
CSc1nc(-c2cccs2)c(C#N)c(=O)[nH]1	i	45	i	nt	i	43	85
COc1ccc(Cl)cc1Nc1nc(C)nc2c1nnn2Cc1ccccc1	i	i	i	nt	i	nt	nt
O=C(Nc1nnc(C2CCCC2)s1)C1CCN(S(=O)(=O)c2ccc(Cl)cc2)CC1	i	29.9	i	i	i	i	i
CCOc1ccc(C(=O)NCC(=O)OC2CCOC2=O)cc1OCC (centres undefined)	i	32.2	i	i	i	16.0	i
Cc1ccc(S(=O)(=O)NCC(=O)OCc2csc(-c3ccccc3)n2)cc1	i	30	i	i	i	15	i
Cc1cc(-c2ccc(Br)s2)nc(-n2cccc2)n1	i	40.8	i	i	i	i	i
S=C1NC[C@H](Cc2ccccc2)N1CC1CCN(CCCC2CCCC2)CC1	i	63.0	i	nt	i	i	i
CC(C)C1CC(CCNCc2ccc3c(c2)OCO3)(c2ccccc2)CCO1 (centres undefined)	i	33.5	i	nt	i	i	40.8
O=S(=O)(Cc1cc(Cl)nc(-c2ccncc2)n1)c1ccccc1	i	42.3	i	i	i	i	i
CN(C)c1ccc2c(=O)c3ccccc3oc2n1	nt	nt	nt	nt	i	nt	nt
Cc1cccc(C(=O)OCC(=O)NCCCc2ccccc2)c1O	i	i	i	nt	i	nt	nt
Cc1ccc(C(=O)Nc2ccc(NC(=O)c3cccs3)cc2)cc1[N+](=O)[O-]	i	i	i	i	i	nt	nt
O=C(c1ccco1)N1CCN(Cc2cccc3ccccc23)CC1	i	i	i	nt	i	nt	nt
Cc1ccc(C)c(NC(=O)CCC(=O)N/N=C/c2ccc3c(c2)OCO3)c1	i	31	i	i	i	i	i
Cc1ccnc2nc(C(=O)OCC(=O)N3CCc4ccccc43)nn12	i	33.8	i	i	i	i	i
Cc1cccc(NC(=S)N/N=C/c2cccc([N+](=O)[O-])c2)c1	i	i	i	i	i	nt	nt
C/C(=N\N=C(/C)c1cccc(N)c1)c1cccc(N)c1	nt	i	i	nt	i	nt	nt
CCOc1ccc(/C=C2\CCC(C3CCCC3)C2=O)cc1 (centres undefined)	i	i	i	nt	i	nt	nt
